Calls of active or inactive are those of the source. No cut-off for these calls is given here.
Key:
[1] = Antidiabetic nephropathic activity in rat HBZY-1 cells assessed as inhibition of high concentration glucose-induced IL-6 production at 10 uM treated 1 hr before glucose challenge measured after 24 hrs by ELISA; assay type: functional, cell-based
How it was run: (§1)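 HBZY-1 rat mesangial cells (passages 3–10) were grown in DMEM with 5.6 mM glucose, 20% FCS and 10 mM HEPES. At 80% confluence they were arrested in 0.5% FCS for 24 h, then pretreated with compound for 1 h and stimulated with high glucose (25 mM) for 24 h. Supernatant IL-6, fibronectin or collagen IV was measured by sandwich ELISA, normalized to total cell protein (BCA), and compared by ANOVA.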

[2] = Cytotoxicity against rat HBZY-1 cells assessed as cell viability at 10 uM after 48 hrs by MTT assay; assay type: cell-based; details: hbzy-1, 48 h
How it was run: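 Cells were seeded at 10⁴ per well and held in serum-free medium for 24 h. They were exposed to compound at 10 μM, or left without it, for 48 h. MTT (5 mg/mL stock) was added for 4 h at 37 °C, the formazan was dissolved in DMSO, and A570 was read. Values were normalized to control-medium cells.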

[3] = Antidiabetic nephropathic activity in rat HBZY-1 cells assessed as inhibition of high concentration glucose-induced collagen-4 production at 10 uM treated 1 hr before glucose challenge measured after 24 hrs by ELISA; assay type: functional, cell-based; how it was run: as §1
[4] = Antidiabetic nephropathic activity in rat HBZY-1 cells assessed as inhibition of high concentration glucose-induced fibronectin production at 10 uM treated 1 hr before glucose challenge measured after 24 hrs by ELISA; assay type: functional, cell-based; how it was run: as §1
[5] = Antidiabetic nephropathic activity in rat HBZY-1 cells assessed as inhibition of high concentration glucose-induced IL-6 production at 35 uM treated 1 hr before glucose challenge measured after 24 hrs by ELISA; assay type: functional, cell-based; how it was run: as §1
[6] = Antidiabetic nephropathic activity in rat HBZY-1 cells assessed as inhibition of high concentration glucose-induced IL-6 production at 88 uM treated 1 hr before glucose challenge measured after 24 hrs by ELISA; assay type: functional, cell-based

Compound	inhibition [1]	Activity [2]	inhibition [3]	inhibition [4]	inhibition [5]	inhibition [6]
COc1cc(O)c2c(c1)[C@@](O)([C@@H]1O[C@H](CO)[C@@H](O)[C@H](O)[C@H]1O)c1cc(C)cc(O)c1C2=O	Active	Non-toxic	Active	Active		
Cc1cc(O[C@@H]2O[C@H](CO)[C@@H](O)[C@H](O)[C@H]2O)c(C(=O)c2c(O)cccc2O)c(C(=O)O)c1	Active	Non-toxic	Active	Active		
Cc1cc(O)c2c(c1)[C@@](O)([C@@H]1O[C@H](CO)[C@@H](O)[C@H](O)[C@H]1O)c1cc(O)cc(O)c1C2=O		Non-toxic	Active	Active		
COC(=O)c1cc(O)cc(OC)c1C(=O)c1c(O)cc(C)cc1OC	Active	Non-toxic	Active	Active		
CC(=O)OC[C@H]1O[C@@H](Oc2cc(O)cc3c2C(=O)c2c(O)cc(C)cc2C3=O)[C@H](O)[C@@H](O)[C@@H]1O	Active					
COc1cc(C)cc2c1C(=O)c1c(O)cc(O)cc1C2=O	Active					
COc1cc(O)c2c(c1)[C@](O)([C@@H]1O[C@H](CO)[C@@H](O)[C@H](O)[C@H]1O)c1cc(C)cc(O)c1C2=O	Active					
Cc1cc(O)c2c(c1)C(=O)c1cc(O)cc(O[C@@H]3O[C@H](CO)[C@@H](O)[C@H](O)[C@H]3O)c1C2=O	Active					
O=C(O)c1cc(O)c2c(c1)C(=O)c1cccc(O)c1C2=O					inactive	Active
O=C1c2cccc(O)c2C(=O)c2c(O)cc(CO)cc21	Active					
COC(=O)c1c(OC)c(O)cc(OC)c1C(=O)c1c(O)cc(C)cc1OC [ASPERFUMIN]	Active	Non-toxic	Active	Active		
Cc1cc(O)c2c(c1)C(=O)c1cccc(O)c1C2=O [CHRYSOPHANOL]	Active	Non-toxic	Active	Active		
Cc1cc(O)c2c(c1)C(=O)c1cc(O)cc(O)c1C2=O [EMODIN]	Active	Non-toxic	Active	Active		
COc1cc(O)c2c(c1)C(=O)c1cc(C)cc(O)c1C2=O [PHYSCION]	Active	Non-toxic	Active	Active		
COc1cc(O)cc2c1C(=O)c1c(O)cc(C)cc1C2=O [QUESTIN]	Active	Non-toxic	Active	Active		
COC(=O)C1=CC(=O)C=C(OC)C12Oc1cc(C)cc(OC)c1C2=O (stereo unspecified) [TRYPACIDIN]	Active	Non-toxic	Active	Active		
